# Data published in ChEMBL document CHEMBL1649115, “Enhanced susceptibility to antifungal oligopeptides in yeast strains overexpressing ABC multidrug efflux pumps” (Antimicrob Agents Chemother, 2008).
# Non-standard residues stand in square brackets, D forms with d. Residues, ends and D or L forms follow the SMILES beside them. Phe(3-F) = N[C@@H](Cc1cccc(F)c1)C(=O)O
# How the values were obtained:
# Candida albicans [1] = assay: Antifungal activity against wild type Candida albicans 10261 in RPMI-1640 buffered medium after 24 hrs by microdilution method; assay type: functional; conditions: Candida albicans, 10261, 24 h; read-out: MIC
# Summary of the method: (§1)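 C. albicans cells were grown in 2% glucose, 1% yeast extract, 1% Bacto peptone medium before testing. […] CARE-2 fingerprinting confirmed that each pair is a single strain.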
# Saccharomyces cerevisiae [2] = assay: Antifungal activity against Saccharomyces cerevisiae ADCDR1 expressing Candida albicans CDR1 efflux pump in YNPG-proline medium after 24 hrs by microdilution method; assay type: functional; conditions: ADCDR1, 24 h
# Candida albicans [3] = assay: Antifungal activity against fluconazole resistant Candida albicans isolate B4 overexpressing MDR1 in RPMI-1640 buffered medium after 24 hrs by microdilution method; assay type: functional; conditions: Candida albicans, isolate B4, 24 h; read-out: MIC; summary of the method: as §1
# Saccharomyces cerevisiae [4] = assay: Antifungal activity against Saccharomyces cerevisiae AD12345678 in YNPG-proline medium after 24 hrs by microdilution method; assay type: functional; conditions: AD12345678, 24 h
# Candida albicans [5] = assay: Antifungal activity against fluconazole resistant Candida albicans isolate Gu5 overexpressing CDR1 and CDR2 in RPMI-1640 buffered medium after 24 hrs by microdilution method; assay type: functional; conditions: isolate Gu5, 24 h
# Summary of the method: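 C. albicans cells were grown in 2% glucose, 1% yeast extract, 1% Bacto peptone medium before testing. CARE-2 fingerprinting confirmed that each pair is a single strain.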
# Saccharomyces cerevisiae [6] = assay: Antifungal activity against Saccharomyces cerevisiae ADMDR1 expressing Candida albicans MDR1 efflux pump in YNPG-proline medium after 24 hrs by microdilution method; assay type: functional; conditions: ADMDR1, 24 h
# Saccharomyces cerevisiae [7] = assay: Antifungal activity against Saccharomyces cerevisiae ADCDR2 expressing Candida albicans CDR2 efflux pump in YNPG-proline medium after 24 hrs by microdilution method; assay type: functional; conditions: ADCDR2, 24 h
# Candida albicans [8] = assay: Antifungal activity against fluconazole sensitive Candida albicans isolate Gu4 in RPMI-1640 buffered medium after 24 hrs by microdilution method; assay type: functional; conditions: Candida albicans, isolate Gu4, 24 h; read-out: MIC; summary of the method: as §1
# Saccharomyces cerevisiae [9] = assay: Antifungal activity against wild type Saccharomyces cerevisiae ATCC 9763 in YNPG-proline medium after 24 hrs by microdilution method; assay type: functional; conditions: ATCC 9763, 24 h
# Candida albicans [10] = assay: Antifungal activity against fluconazole sensitive Candida albicans isolate B3 in RPMI-1640 buffered medium after 24 hrs by microdilution method; assay type: functional; conditions: Candida albicans, isolate B3, 24 h; read-out: MIC; summary of the method: as §1
# Saccharomyces cerevisiae [11] = assay: Drug uptake in Saccharomyces cerevisiae ADCDR1 expressing Candida albicans CDR1 efflux pump at 200 uM pretreated for 10 mins measured after 60 mins by fluorescamine staining; assay type: ADME, organism-based; conditions: in vivo, 1 h
# Saccharomyces cerevisiae [12] = assay: Prodrug stability in wild type Saccharomyces cerevisiae ATCC 9763 assessed as compound cleavage rate measured per mg of protein; assay type: ADME, organism-based; conditions: in vivo
# Saccharomyces cerevisiae [13] = assay: Drug uptake in Saccharomyces cerevisiae ADMDR1 expressing Candida albicans MDR1 efflux pump at 200 uM pretreated for 10 mins measured after 60 mins by fluorescamine staining; assay type: ADME, organism-based; conditions: in vivo, 1 h
# Candida albicans [14] = assay: Prodrug stability in fluconazole sensitive Candida albicans isolate Gu4 assessed as compound cleavage rate measured per mg of protein; assay type: ADME, organism-based; conditions: in vivo
# Summary of the method: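 Oligopeptides were incubated with cell extracts of the yeast cells, and their hydrolytic enzymes cleaved them. The amino acids released were quantified by the Cd-ninhydrin method.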
# Candida albicans [15] = assay: Prodrug stability in wild type Candida albicans 10261 assessed as compound cleavage rate measured per mg of protein; assay type: ADME, organism-based; conditions: in vivo
# Saccharomyces cerevisiae [16] = assay: Drug uptake in Saccharomyces cerevisiae AD12345678 at 200 uM pretreated for 10 mins measured after 60 mins by fluorescamine staining; assay type: ADME, organism-based; conditions: in vivo, 1 h
# Saccharomyces cerevisiae [17] = assay: Prodrug stability in Saccharomyces cerevisiae ADCDR2 expressing Candida albicans CDR2 efflux pump assessed as compound cleavage rate measured per mg of protein; assay type: ADME, organism-based; conditions: in vivo
# Candida albicans [18] = assay: Prodrug stability in fluconazole sensitive Candida albicans isolate B3 assessed as compound cleavage rate measured per mg of protein; assay type: ADME, organism-based; conditions: in vivo
# Saccharomyces cerevisiae [19] = assay: Prodrug stability in Saccharomyces cerevisiae ADCDR1 expressing Candida albicans CDR1 efflux pump assessed as compound cleavage rate measured per mg of protein; assay type: ADME, organism-based; conditions: in vivo
# Saccharomyces cerevisiae [20] = assay: Drug uptake in Saccharomyces cerevisiae ADCDR2 expressing Candida albicans CDR2 efflux pump at 200 uM pretreated for 10 mins measured after 60 mins by fluorescamine staining; assay type: ADME, organism-based; conditions: in vivo, 1 h
# Saccharomyces cerevisiae [21] = assay: Prodrug stability in Saccharomyces cerevisiae AD12345678 assessed as compound cleavage rate measured per mg of protein; assay type: ADME, organism-based; conditions: in vivo
# Saccharomyces cerevisiae [22] = assay: Prodrug stability in Saccharomyces cerevisiae ADMDR1 expressing Candida albicans MDR1 efflux pump assessed as compound cleavage rate measured per mg of protein; assay type: ADME, organism-based; conditions: in vivo
# Saccharomyces cerevisiae [23] = assay: Antifungal activity against Saccharomyces cerevisiae AD12345678 in YNPG medium containing 1 mg/ml […] after 24 hrs by microdilution method; assay type: functional; conditions: AD12345678, 24 h
# Saccharomyces cerevisiae [24] = assay: Antifungal activity against Saccharomyces cerevisiae ADMDR1 expressing Candida albicans MDR1 efflux pump in YNPG medium containing 1 mg/ml […] after 24 hrs by microdilution method; assay type: functional; conditions: ADMDR1, 24 h
# Saccharomyces cerevisiae [25] = assay: Antifungal activity against wild type Saccharomyces cerevisiae ATCC 9763 in YNPG medium containing 1 mg/ml […] after 24 hrs by microdilution method; assay type: functional; conditions: ATCC 9763, 24 h
# Saccharomyces cerevisiae [26] = assay: Antifungal activity against Saccharomyces cerevisiae ADCDR1 expressing Candida albicans CDR1 efflux pump in YNPG medium containing 1 mg/ml […] after 24 hrs by microdilution method; assay type: functional; conditions: ADCDR1, 24 h
# Saccharomyces cerevisiae [27] = assay: Antifungal activity against Saccharomyces cerevisiae ADCDR2 expressing Candida albicans CDR2 efflux pump in YNPG medium containing 1 mg/ml […] after 24 hrs by microdilution method; assay type: functional; conditions: ADCDR2, 24 h
SMILES,MIC (Candida albicans [1]) [µg/mL],MIC (Saccharomyces cerevisiae [2]) [µg/mL],MIC (Candida albicans [3]) [µg/mL],MIC (Saccharomyces cerevisiae [4]) [µg/mL],MIC (Candida albicans [5]) [µg/mL],MIC (Saccharomyces cerevisiae [6]) [µg/mL],MIC (Saccharomyces cerevisiae [7]) [µg/mL],MIC (Candida albicans [8]) [µg/mL],MIC (Saccharomyces cerevisiae [9]) [µg/mL],MIC (Candida albicans [10]) [µg/mL],Drug uptake (Saccharomyces cerevisiae [11]) [nmol/min/mg],Stability (Saccharomyces cerevisiae [12]) [nmol/min],Drug uptake (Saccharomyces cerevisiae [13]) [nmol/min/mg],Stability (Candida albicans [14]) [nmol/min],Stability (Candida albicans [15]) [nmol/min],Drug uptake (Saccharomyces cerevisiae [16]) [nmol/min/mg],Stability (Saccharomyces cerevisiae [17]) [nmol/min],Stability (Candida albicans [18]) [nmol/min],Stability (Saccharomyces cerevisiae [19]) [nmol/min],Drug uptake (Saccharomyces cerevisiae [20]) [nmol/min/mg],further results
CC(C)C[C@H](NC(=O)[C@@H](N)COCCN)C(=O)NCC(=O)O,128,1,32,4,16,4,1,256,8,64,–,–,–,–,–,–,–,–,–,–,–
CCC[C@H](N)C(=O)N[C@@H](CNC(=O)/C=C/C(=O)OC)C(=O)O,2,0.5,4,4,0.125,4,1,2,4,4,1.86,14,1.02,20,20,0.96,14,20,14,1.56,Stability (Saccharomyces cerevisiae [21]): 14 nmol/min; Stability (Saccharomyces cerevisiae [22]): 14 nmol/min
CCC[C@H](NC(=O)[C@@H](N)CCCCN)C(=O)N[C@@H](CNC(=O)/C=C/C(=O)OC)C(=O)O [listing 1 of 2 here],–,–,–,–,–,–,–,–,–,–,1.61,14,0.81,20,20,0.79,14,20,14,1.18,Stability (Saccharomyces cerevisiae [21]): 14 nmol/min; Stability (Saccharomyces cerevisiae [22]): 14 nmol/min
CCC[C@H](NC(=O)[C@@H](N)CCCCN)C(=O)N[C@@H](CNC(=O)/C=C/C(=O)OC)C(=O)O [listing 2 of 2 here],8,4,8,32,1,32,8,4,32,8,–,–,–,–,–,–,–,–,–,–,–
C[C@H](N)C(=O)N[C@@H](C)C(=O)N[C@@H](C)C(=O)O,–,–,–,–,–,–,–,–,–,–,5.3,–,2.91,–,–,3.15,–,–,–,4.74,–
NC(CC(=O)NO)C(=O)O (centres undefined),256,–,256,–,128,–,–,256,–,256,2.25,–,1.25,–,–,1.54,–,–,–,1.69,MIC (Saccharomyces cerevisiae [23]): 256 µg/mL; MIC (Saccharomyces cerevisiae [24]): 128 µg/mL; MIC (Saccharomyces cerevisiae [25]): 256 µg/mL; MIC (Saccharomyces cerevisiae [26]): 64 µg/mL; MIC (Saccharomyces cerevisiae [27]): 64 µg/mL
CSCC[C@H](NC(=O)[C@@H](N)CCSC)C(=O)N[C@@H](Cc1cccc(F)c1)C(=O)O (H-Met-Met-[Phe(3-F)]-OH),128,32,128,512,32,256,32,128,256,128,1.11,14,0.67,20,20,0.64,14,20,14,1.23,Stability (Saccharomyces cerevisiae [21]): 14 nmol/min; Stability (Saccharomyces cerevisiae [22]): 14 nmol/min
